In ChEMBL document CHEMBL1649117, “GRL-02031, a novel nonpeptidic protease inhibitor (PI) containing a stereochemically defined fused cyclopentanyltetrahydrofuran potent against multi-PI-resistant human immunodeficiency virus type 1 in vitro” (Antimicrob Agents Chemother, 2009):

What was measured:
[1] = tested on: Human immunodeficiency virus 1; experiment: Ratio of EC50 for HIV1 G harboring L10I/V11I/T12E/I15V/L19I/R41K/M46L/L63P/A71T/V82A/L90M in protease encoding region to EC50 for HIV1 ERS104pre; assay type: functional
[2] = tested on: Human immunodeficiency virus 1; experiment: Ratio of EC50 for HIV1 JSL harboring L10I/L24I/L33F/E35D/M36I/N37S/M46L/I54V/R57K/I62V/L63P/A71V/G73S/82A in protease encoding region to EC50 for HIV1 ERS104pre; assay type: functional
[3] = tested on: Human immunodeficiency virus 1; experiment: Antiviral activity against HIV1 ERS104pre infected in human PHA-PBC assessed as inhibition of p24 Gag protein production by ELISA; assay type: functional, organism-based; settings: Human immunodeficiency virus 1, ERS104pre
Summary of the method: (§1)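 Phytohemagglutinin-stimulated PBMs (10^6/ml) infected with 50 TCID50s of each primary isolate, cultured with or without drug in 10-fold serial dilutions. On day 7, supernatant p24 Gag was measured by automated chemiluminescent enzyme immunoassay. Triplicate.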

[4] = tested on: Human immunodeficiency virus 1; experiment: Ratio of EC50 for HIV1 MM harboring L10I/K43T/M46L/I54V/L63P/A71V/V82A/L90M/Q92K in protease encoding region infected to EC50 for HIV1 ERS104pre; assay type: functional
[5] = tested on: Human immunodeficiency virus 1; experiment: Antiviral activity against HIV1 JSL harboring L10I/L24I/L33F/E35D/M36I/N37S/M46L/I54V/R57K/I62V/L63P/A71V/G73S/82A in protease encoding region infected in human PHA-PBC assessed as inhibition of p24 Gag protein production by ELISA; assay type: functional, organism-based; settings: Human immunodeficiency virus 1, JSL
Summary of the method: (§2)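 Phytohemagglutinin-stimulated PBMs (10^6/ml) infected with 50 TCID50s of each primary isolate, cultured with or without drug in 10-fold serial dilutions. On day 7, supernatant p24 Gag was measured by automated chemiluminescent enzyme immunoassay. […] Triplicate.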

[6] = tested on: Human immunodeficiency virus 1; experiment: Antiviral activity against HIV1 TM harboring L10I/K14R/R41K/M46L/I54V/L63P/A71V/V82A/L90M/I93L in protease encoding region infected in human PHA-PBC assessed as inhibition of p24 Gag protein production by ELISA; assay type: functional, organism-based; settings: Human immunodeficiency virus 1, TM; summary of the method: as §2
[7] = tested on: Human immunodeficiency virus 1; experiment: Ratio of EC50 for HIV1 A harboring L10I/I15V/E35D/N37E/K45R/I54V/L63P/A71V/V82T/L90M/I93L/C95F in protease encoding region to EC50 for HIV1 ERS104pre; assay type: functional
[8] = tested on: Human immunodeficiency virus 1; experiment: Ratio of EC50 for HIV1 C harboring L10I/I15V/K20R/L24I/M36I/M46L/I54V/I62V/L63P/K70Q/V82A/L89M in protease encoding region to EC50 for HIV1 ERS104pre; assay type: functional
[9] = tested on: Human immunodeficiency virus 1; experiment: Antiviral activity against HIV1 MM harboring L10I/K43T/M46L/I54V/L63P/A71V/V82A/L90M/Q92K in protease encoding region infected in human PHA-PBC assessed as inhibition of p24 Gag protein production by ELISA; assay type: functional, organism-based; settings: Human immunodeficiency virus 1, MM; summary of the method: as §2
[10] = tested on: Human immunodeficiency virus 1; experiment: Ratio of EC50 for HIV1 TM harboring L10I/K14R/R41K/M46L/I54V/L63P/A71V/V82A/L90M/I93L in protease encoding region to EC50 for HIV1 ERS104pre; assay type: functional
Summary of the method: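 PHA-stimulated PBMs (10^6/ml) infected with 50 TCID50s of primary HIV-1 isolate and cultured with 10-fold serial drug dilutions. Day 7 supernatant p24 Gag measured by chemiluminescent enzyme immunoassay. […] Triplicate. Ratio is resistant isolate EC50 over reference isolate EC50.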

[11] = tested on: Human immunodeficiency virus 1; experiment: Antiviral activity against HIV1 B harboring L10I/I15V/E35D/N37E/K45R/I54V/L63P/A71V/V82T/L90M/I93L/C95F in protease encoding region infected in human PHA-PBC assessed as inhibition of p24 Gag protein production by ELISA; assay type: functional, organism-based; settings: Human immunodeficiency virus 1, B; summary of the method: as §2
[12] = tested on: Human immunodeficiency virus 1; experiment: Antiviral activity against HIV1 MOKW infected in human PHA-PBC assessed as inhibition of p24 Gag protein production by ELISA; assay type: functional, organism-based; settings: Human immunodeficiency virus 1, MOKW; summary of the method: as §2
[13] = tested on: Human immunodeficiency virus 1; experiment: Antiviral activity against HIV1 A harboring L10I/I15V/E35D/N37E/K45R/I54V/L63P/A71V/V82T/L90M/I93L/C95F in protease encoding region infected in human PHA-PBC assessed as inhibition of p24 Gag protein production by ELISA; assay type: functional, organism-based; settings: Human immunodeficiency virus 1, A; summary of the method: as §1
[14] = tested on: Human immunodeficiency virus 1; experiment: Ratio of EC50 for HIV1 B harboring L10I/I15V/E35D/N37E/K45R/I54V/L63P/A71V/V82T/L90M/I93L/C95F in protease encoding region to EC50 for HIV1 ERS104pre; assay type: functional
[15] = tested on: Human immunodeficiency virus 1; experiment: Antiviral activity against HIV1 NL4-3 harboring L23I/K43I/M46I/I50L/G51A/A71V amino acid substitution in protease encoding region infected in human MT4 cells assessed as inhibition of p24 Gag protein production selected at 1 uM of atazanavir by ELISA; assay type: functional, organism-based; settings: Human immunodeficiency virus 1, NL4-3, MT4
Summary of the method: (§3)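 HIV-1NL4-3 (500 TCID50s) was passaged in MT-4 cells, starting at 0.01–0.03 µM PI and raising the drug generally two- to threefold as virus propagated. Cell-free passage used day-7 supernatants. Variants were then tested in MT-4 cells (10^5/ml) with 100 TCID50s, with or without drug, at 37°C. Day-7 p24 Gag was read by chemiluminescent immunoassay; EC50 vs drug-free control; triplicate.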

[16] = tested on: Human immunodeficiency virus 1; experiment: Antiviral activity against HIV1 NL4-3 harboring L10F/L24I/M46I/L63P/A71V/G73S/V82T amino acid substitution in protease encoding region infected in human MT4 cells assessed as inhibition of p24 Gag protein production selected at 5 uM of indinavir by ELISA; assay type: functional, organism-based; settings: Human immunodeficiency virus 1, NL4-3, MT4; summary of the method: as §3
[17] = tested on: Human immunodeficiency virus 1; experiment: Antiviral activity against HIV1 NL4-3 harboring L10F/D30N/K45I/A71V/T74S amino acid substitution in protease encoding region infected in human MT4 cells assessed as inhibition of p24 Gag protein production selected at 5 uM of nelfinavir by ELISA; assay type: functional, organism-based; settings: Human immunodeficiency virus 1, NL4-3, MT4; summary of the method: as §3
[18] = tested on: Human immunodeficiency virus 1; experiment: Ratio of EC50 for HIV1 NL4-3 harboring L10F/M46I/I54V/V82A amino acid substitution in protease encoding region to EC50 for HIV1 NL4-3; assay type: functional
Summary of the method: (§4)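 MT-4 cells (10^5/ml) infected with 100 TCID50s of PI-selected HIV-1NL4-3 variants or the parental strain, with or without serial drug concentrations, at 37°C. Day 7 supernatant p24 Gag measured by chemiluminescent enzyme immunoassay. […] Triplicate. Ratio is variant EC50 over wild-type EC50.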

[19] = tested on: Human immunodeficiency virus 1; experiment: Antiviral activity against HIV1 NL4-3 harboring L10F/V32I/M46I/I54M//A71V/I84V amino acid substitution in protease encoding region infected in human MT4 cells assessed as inhibition of p24 Gag protein production selected at 5 uM of amprenavir by ELISA; assay type: functional, organism-based; settings: Human immunodeficiency virus 1, NL4-3, MT4
Summary of the method: (§5)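 Cell-free passage used day-7 supernatants. Variants were then tested in MT-4 cells (10^5/ml) with 100 TCID50s, with or without drug, at 37°C. Day-7 p24 Gag was read by chemiluminescent immunoassay; EC50 vs drug-free control; triplicate.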

[20] = tested on: Human immunodeficiency virus 1; experiment: Antiviral activity against HIV1 NL4-3 infected in human MT4 cells assessed as inhibition of p24 gag protein production by ELISA; assay type: functional, organism-based; settings: Human immunodeficiency virus 1, NL4-3, MT4
Summary of the method: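 MT-4 cells (10^5/ml) were infected with 100 TCID50s of HIV-1 and cultured at 37°C with or without various drug concentrations. On day 7, supernatant p24 Gag was measured by automated chemiluminescent enzyme immunoassay. […] Assays were run in triplicate.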

[21] = tested on: Human immunodeficiency virus 1; experiment: Ratio of EC50 for HIV1 NL4-3 harboring L10I/G48V/I54V/L90M amino acid substitution in protease encoding region to EC50 for HIV1 NL4-3; assay type: functional; summary of the method: as §4
[22] = tested on: Human immunodeficiency virus 1; experiment: Antiviral activity against HIV1 NL4-3 harboring L10F/M46I/I54V/V82A amino acid substitution in protease encoding region infected in human MT4 cells assessed as inhibition of p24 Gag protein production selected at 1 uM of Lopinavir by ELISA; assay type: functional, organism-based; settings: Human immunodeficiency virus 1, NL4-3, MT4; summary of the method: as §5
[23] = tested on: Human immunodeficiency virus 1; experiment: Ratio of EC50 for HIV1 NL4-3 harboring L10F/L24I/M46I/L63P/A71V/G73S/V82T amino acid substitution in protease encoding region to EC50 for HIV1 NL4-3; assay type: functional; summary of the method: as §4
[24] = tested on: Human immunodeficiency virus 1; experiment: Ratio of EC50 for HIV1 NL4-3 harboring L10F/V32I/M46I/I54M//A71V/I84V amino acid substitution in protease encoding region to EC50 for HIV1 NL4-3; assay type: functional; summary of the method: as §4
[25] = tested on: Human immunodeficiency virus 1; experiment: Antiviral activity against HIV1 NL4-3 harboring M46I/V82F/I84V amino acid substitution in protease encoding region infected in human MT4 cells assessed as inhibition of p24 Gag protein production selected at 5 uM of ritonavir by ELISA; assay type: functional, organism-based; settings: Human immunodeficiency virus 1, NL4-3, MT4; summary of the method: as §3
[26] = tested on: Human immunodeficiency virus 1; experiment: Ratio of EC50 for HIV1 NL4-3 harboring L10F/L33F/M46I/I47V/Q58E/V82I/I84V/I85V amino acid substitution in protease encoding region to EC50 for HIV1 NL4-3; assay type: functional; summary of the method: as §4
[27] = tested on: Human immunodeficiency virus 1; experiment: Ratio of EC50 for HIV1 NL4-3 harboring L23I/K43I/M46I/I50L/G51A/A71V amino acid substitution in protease encoding region to EC50 for HIV1 NL4-3; assay type: functional; summary of the method: as §4
[28] = tested on: Human immunodeficiency virus 1; experiment: Antiviral activity against HIV1 NL4-3 harboring L10F/L33F/M46I/I47V/Q58E/V82I/I84V/I85V amino acid substitution in protease encoding region infected in human MT4 cells assessed as inhibition of p24 Gag protein production selected at 5 uM of GRL-02031 by ELISA; assay type: functional, organism-based; settings: Human immunodeficiency virus 1, NL4-3, MT4; summary of the method: as §5
[29] = tested on: Human immunodeficiency virus 1; experiment: Antiviral activity against HIV1 NL4-3 harboring L10I/G48V/I54V/L90M amino acid substitution in protease encoding region infected in human MT4 cells assessed as inhibition of p24 Gag protein production selected at 5 uM of saquinavir by ELISA; assay type: functional, organism-based; settings: Human immunodeficiency virus 1, NL4-3, MT4; summary of the method: as §3
[30] = tested on: Human immunodeficiency virus 1; experiment: Ratio of EC50 for HIV1 NL4-3 harboring L10F/D30N/K45I/A71V/T74S amino acid substitution in protease encoding region to EC50 for HIV1 NL4-3; assay type: functional
[31] = tested on: Human immunodeficiency virus 1; experiment: Ratio of EC50 for HIV1 NL4-3 harboring M46I/V82F/I84V amino acid substitution in protease encoding region to EC50 for HIV1 NL4-3; assay type: functional; summary of the method: as §4

CC(C)CN(C[C@@H](O)[C@H](Cc1ccccc1)NC(=O)O[C@H]1CO[C@H]2OCC[C@H]21)S(=O)(=O)c1ccc(N)cc1
Ratio EC50 [1]: 2
Ratio EC50 [2]: 7
EC50 [3]: 3.5 nM
Ratio EC50 [4]: 5
EC50 [5]: 26 nM
EC50 [6]: 4 nM
Ratio EC50 [7]: 1
Ratio EC50 [8]: 2
EC50 [9]: 17 nM
Ratio EC50 [10]: 1
EC50 [11]: 26 nM
EC50 [12]: 3 nM
EC50 [13]: 3 nM
Ratio EC50 [14]: 7

COC(=O)N[C@H](C(=O)N[C@@H](Cc1ccccc1)[C@@H](O)CN(Cc1ccc(-c2ccccn2)cc1)NC(=O)[C@@H](NC(=O)OC)C(C)(C)C)C(C)(C)C [ATAZANAVIR]
EC50 [15]: 310 nM
EC50 [16]: 63 nM
EC50 [17]: 24 nM
Ratio EC50 [18]: 10
EC50 [19]: 3.2 nM
EC50 [20]: 4.3 nM
Ratio EC50 [21]: 74
EC50 [22]: 41 nM
Ratio EC50 [23]: 15
Ratio EC50 [24]: 1
EC50 [25]: 21 nM
Ratio EC50 [26]: 8
Ratio EC50 [27]: 72
EC50 [28]: 36 nM
EC50 [29]: 320 nM
Ratio EC50 [30]: 6
Ratio EC50 [31]: 5
